# Experimental data from ChEMBL document CHEMBL1806374, “Synthesis, characterization and cytotoxicity of some novel 1,3-disubstituted-2,3-dihydro-2-iminobenzimidazoles” (Eur J Med Chem, 2011).
# Key:
# [1] = tested on: MDA-MB-231; test: Cytotoxicity against human MDA-MB-231 cells after 24 hrs by MTS assay; format: functional, cell-based; details: MDA-MB-231, 24 h
# In short: (§1)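 Cells were seeded at 2 × 10⁴ per well. After 24 h the monolayers were washed and overlaid with medium containing compound, from a 0.5 mg/ml DMSO stock diluted 1:10 to 1:10 000. Untreated medium served as control. After 24 h, MTS was added for 2 h at 37 °C in 5% CO2, and A490 was read. Viability was expressed as % of control, averaged over three independent assays, and IC50/EC50 were taken from the plotted curves.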
# [2] = tested on: HT-29; test: Antiproliferative activity against human HT-29 cells after 24 hrs by MTS assay; format: functional, cell-based; details: HT-29, 24 h; in short: as §1
# [3] = Antiproliferative activity against at human Splenocytes after 24 hrs by MTS assay; format: cell-based; details: Splenocyte; in short: as §1
# [4] = tested on: HT-29; test: Cytotoxicity against human HT-29 cells after 24 hrs by MTS assay; format: functional, cell-based; details: HT-29, 24 h; in short: as §1
# [5] = tested on: MDA-MB-231; test: Antiproliferative activity against human MDA-MB-231 cells after 24 hrs by MTS assay; format: functional, cell-based; details: MDA-MB-231, 24 h; in short: as §1
# [6] = Cytotoxicity against human Splenocytes after 24 hrs by MTS assay; format: cell-based; details: Splenocyte; in short: as §1
Structure (SMILES),IC50 [1] [nM],EC50 [2] [nM],EC50 [3] [nM],IC50 [4] [nM],EC50 [5] [nM],IC50 [6] [nM]
CCOC(=O)Cn1c(=N)n(CC(=O)OCC)c2ccccc21,1.15,2.37,14.3,–,–,–
N=c1n(CCCc2ccccc2)c2ccccc2n1CCCc1ccccc1,–,–,14.1,9.26,1.39,–
CCOC(=O)C(C)N1C2=NC(=O)C(C)N2c2ccccc21 (stereo not drawn),–,5.68,0.542,–,2.02,–
N=c1n(CC(=O)NCCCN)c2ccccc2n1CC(=O)NCCCN,0.123,–,0.05,0.56,–,–
N=c1n(CC(=O)NCc2ccccc2)c2ccccc2n1CC(=O)NCc1ccccc1,1.65,0.205,7.74,–,–,–
CN1CCN(C(=O)Cn2c(=N)n(CC(=O)N3CCN(C)CC3)c3ccccc32)CC1,–,–,–,0.013,1.59,1.38
N=c1n(CC(=O)N/N=C/c2ccc(F)cc2)c2ccccc2n1CC(=O)N/N=C/c1ccc(F)cc1,–,4.3,16.9,–,–,–
N=c1n(CC(=O)N/N=C/c2cccc(F)c2)c2ccccc2n1CC(=O)N/N=C/c1cccc(F)c1,–,3.51,11,–,0.002,–
